# Results of several laboratories.
# Each line is one published result; the experiments were not run side by side.
# Target: Sodium-dependent serotonin transporter (SLC6A4, Homo sapiens, UniProt P31645)
Structure (SMILES),assay,conditions,quantity,value
Clc1ccc2c(C3=CCN(CCc4c[nH]c5ccccc45)CC3)c[nH]c2c1,"ligand displacement, radioligand",cell membranes,IC50,0.0255 µM
CC(N)CCc1ccccc1Cl (stereo not shown),"transporter uptake, inhibitor, radiometric",,Ki,24 µM
CNc1nc(C#Cc2ccc(Br)s2)nc2c1ncn2[C@H]1[C@H](O)[C@H](O)[C@]2(C(=O)OC)C[C@H]12,"ligand displacement, radioligand",cell membranes,Ki,> 10 µM
C[C@@H](NC(=O)[C@@H](N)Cc1ccc(O)cc1)C(=O)NCC(=O)N[C@@H](Cc1ccccc1)C(=O)N(C)CCC[C@@]1(c2ccc(F)cc2)OCc2cc(C#N)ccc21,"ligand displacement, radioligand",,Ki,0.28 µM
Clc1ccc2c(C3CCN(CCc4c[nH]c5ccccc45)CC3)c[nH]c2c1,"transporter uptake, inhibitor, radiometric",,Ki,0.053 µM
OC(c1ccc(F)cc1)C(F)(F)CCN1CCC(O)(c2ccc(Cl)cc2)CC1 (racemic),"ligand displacement, radioligand",,Ki,1.99 µM
COc1cc(C(=O)N2CC[C@@H](O)[C@@H](N)C2)cc2nc(-c3cc4ccccc4n3CC3CC3)n(C)c12,transporter uptake,,IC50,50.1 µM
CNc1nc2cc(OCCCCN3CCN(c4cccc(Cl)c4Cl)CC3)ccc2s1,"ligand displacement, radioligand",,Ki,0.45 µM
CN[C@@H](C)C(=O)c1ccccc1,"calcium signal, agonist, fluorescence",,EC50,15.3 µM
CC(=O)N1C[C@@H](CCN2CC=C(c3c[nH]c4cc(Cl)ccc34)CC2)c2ccccc21,"ligand displacement, radioligand",cell membranes,IC50,0.0438 µM
C[C@H](N)Cn1ncc2ccc3c(c21)CCCO3,"ligand displacement, radioligand",,Ki,62.5 µM
CCOC(=O)[C@@]12C[C@@H]1[C@@H](n1cnc3c(NC)nc(C#Cc4ccc(Cl)s4)nc31)[C@H](O)[C@@H]2O,"ligand displacement, radioligand",cell membranes,Ki,> 10 µM
CNC(C)(C)C(=O)c1ccccc1,"calcium signal, agonist, fluorescence",,EC50,12.9 µM
